Some results are limits rather than exact numbers.

By IC50 is commonly meant the concentration needed to halve the response being measured.

What all share (type): functional, cell-based
Assay [1] concerns NCI-H1792. Nature of the assay: Cytotoxicity against human NCI-H1792 cells after 72 hrs by alamar blue assay. The conditions noted are these: NCI-H1792, 72 h. The method in brief:
(§1)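 Cells seeded at 800–1000 per well (20–25 cells/µL) and left overnight to attach. Compounds were diluted serially from 10 mM DMSO stocks and tested at 8 final concentrations, 50 to 0.39 µM, in triplicate for 72 h. Vehicle control was 0.5% DMSO. Alamar blue was added to 10% final and fluorescence read after 4 h (ex 530, em 560 nm). Viability was expressed as percent of vehicle, and IC50 taken as 50% kill versus control.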
A general note: Resazurin is reduced to fluorescent resorufin, in cell work by metabolically active cells.

In assay [2] the test system is HOP-62. Put plainly: Cytotoxicity against human HOP62 cells after 72 hrs by alamar blue assay. Particulars: HOP-62, 72 h. In a few lines:
as §1

Assay [3] in a line: Cytotoxicity against human 292G cells after 72 hrs by alamar blue assay. In a few lines: as §1
Assay [4] in a line: Cytotoxicity against human M4E cells after 72 hrs by alamar blue assay. In a few lines: as §1
The test system of assay [5] is NCI-H157. Put plainly: Cytotoxicity against human NCI-H157 cells after 72 hrs by alamar blue assay. The conditions noted are these: NCI-H157, 72 h. In a few lines:
as §1

The subject of assay [6] is LOX IMVI. Nature of the assay: Cytotoxicity against human LOXIMVI cells after 72 hrs by alamar blue assay. The method in brief: as §1
For assay [7], the system named is Calu-1. Put plainly: Cytotoxicity against human Calu1 cells after 72 hrs by alamar blue assay. Particulars: Calu-1, 72 h. The method in brief:
as §1

Assay [8] in a line: Cytotoxicity against human H266 cells after 72 hrs by alamar blue assay. Particulars: H266, 72 h. The method in brief: as §1
Assay [9] has as its system NCI-H1299. Put plainly: Cytotoxicity against human NCI-H1299 cells after 72 hrs by alamar blue assay. The conditions noted are these: NCI-H1299, 72 h. In a few lines: as §1
Assay [10] deals with HeLa. Nature of the assay: Cytotoxicity against human HeLa cells after 72 hrs by alamar blue assay. The method in brief:
as §1

Assay [11] can be described thus: Cytotoxicity against human SKBR cells after 72 hrs by alamar blue assay. The method in brief: as §1
Assay [12] has as its system A549. Put plainly: Cytotoxicity against human A549 cells after 72 hrs by alamar blue assay. The conditions noted are these: A549, 72 h. In a few lines:
as §1

The test system of assay [13] is M14. Put plainly: Cytotoxicity against human M14 cells after 72 hrs by alamar blue assay. The conditions noted are these: M14, 72 h. The method in brief: as §1
Assay [14] concerns NCI-H460. Nature of the assay: Cytotoxicity against human H460 cells after 72 hrs by alamar blue assay. Particulars: NCI-H460, 72 h. In a few lines:
as §1

Consider `COc1cc(/C=C/C(=O)OCCCCOc2no[n+]([O-])c2S(=O)(=O)c2ccccc2)ccc1O`, for which the half-inhibitory concentration (IC50) in assay [1] was found to be 0.42 µM; in [2], 0.41 µM; in assay [3] it was 1.93 µM; in assay [4] it was 0.84 µM; in assay [5], 0.42 µM; in assay [6], 0.44 µM. The IC50 is 0.41 µM in [7]; 0.4 µM in assay [8]; 0.42 µM in assay [9]; 0.46 µM in [10]; 0.42 µM in assay [11]; 0.4 µM in assay [12]. Further, the IC50 was determined as 0.4 µM in assay [13] and 0.45 µM in [14].
Turning to `O=C(/C=C/c1ccc(OCCCCCO[N+](=O)[O-])c(O)c1)OCCCCCO[N+](=O)[O-]`, the IC50 in [1] was above 50 µM; in assay [2], above 50 µM; in [3], above 50 µM; in assay [4], above 50 µM; in assay [5], above 50 µM; in assay [6], 7.23 µM. Further, the 50% inhibitory concentration (IC50) was above 50 µM in assay [7]; above 50 µM in [8]; above 50 µM in assay [9]; 5.73 µM in assay [10]; 2.71 µM in assay [11]; 0.45 µM in assay [12]. For the same compound, the IC50 in [13] and in [14] was above 50 µM in each case.
As for `COC(=O)/C=C/c1ccc(O)c(O)c1` [METHYLCAFFEATE], the IC50 in assay [1] is 6.09 µM; in assay [2] it was 3.86 µM; in assay [3] it was 3.11 µM; in [4] it was 8.89 µM; in assay [5] it was 6.25 µM; in [6], 21.8 µM. The IC50 in assay [7] was 5.5 µM; in [8] it was above 50 µM; in assay [9], 3.53 µM; in [10], 3.77 µM; in assay [11], 5.15 µM; in assay [12], 7.54 µM. Moreover, the half-inhibitory concentration (IC50) in assay [13] worked out at 8.86 µM; in assay [14], 14.8 µM.
On to `O=C(/C=C/c1ccc(O)c(O)c1)OCCCO[N+](=O)[O-]`, for which the IC50 worked out at 18.1 µM in assay [1]; 10 µM in assay [2]; 13.5 µM in assay [3]; 20 µM in assay [4]; 4.34 µM in assay [5]; 18.9 µM in [6]. Further, the 50% inhibitory concentration (IC50) in [7] was 10.7 µM; in assay [8], above 50 µM; in assay [9], 8.03 µM; in [10], 3.11 µM; in assay [11], 5.77 µM; in assay [12], 10.8 µM. Also, the values for the IC50 in assay [13] and in assay [14] were 24.8 µM and 3.31 µM, respectively.
`COc1cc(/C=C/C(=O)OCCOc2no[n+]([O-])c2S(=O)(=O)c2ccccc2)ccc1O`: the half-inhibitory concentration (IC50) in [1], in assay [2], in [3], in assay [4], in assay [5] and in assay [6] was above 50 µM throughout. Besides, the half-maximal inhibitory concentration (IC50) in assay [7], in [8], in assay [9], in assay [10], in assay [11] and in assay [12] was above 50 µM in each case. For the same compound, the 50% inhibitory concentration (IC50) in assay [13] and in assay [14] was above 50 µM each time.
Regarding `CCOC(=O)/C=C/c1ccc(O)c(O)c1` [ETHYL CAFFEATE], the concentration for half-maximal inhibition (IC50) in assay [1] turned out to be 18.4 µM; in [2], 12.5 µM; in assay [3] it was 5.25 µM; in assay [4], 11.2 µM; in assay [5], 7.62 µM; in assay [6], 6.21 µM. In addition, the IC50 in assay [7] was 17.2 µM; in [8], above 50 µM; in assay [9], 4.93 µM; in assay [10] it was 1.96 µM; in assay [11] it was 4.16 µM; in assay [12] it was 7.22 µM. Besides, the 50% inhibitory concentration (IC50) came to 9.82 µM in assay [13] and 13.1 µM in assay [14].

The values are drawn from ChEMBL document CHEMBL2086326, “Biological activity evaluation and structure-activity relationships analysis of ferulic acid and caffeic acid derivatives for anticancer” (Bioorg Med Chem Lett, 2012).
